# Test results as given in ChEMBL document CHEMBL3576792, “Enhancement of antibiotic activity against multidrug-resistant bacteria by the efflux pump inhibitor 3,4-dibromopyrrole-2,5-dione isolated from a Pseudoalteromonas sp” (J Nat Prod, 2015).
# Activity calls are given as the source filed them. The rule behind the calls is not given here.
# Tests used:
# [1] = tested on: Escherichia coli; assay: Potentiation of chloramphenicol-induced antibacterial activity Escherichia coli AG102 overexpressing AcrAB-TolC assessed as chloramphenicol MIC by p-iodonitrotetrazolium chloride colorimetric assay; type: functional
# In short: (§1)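 Checkerboard microdilution in Mueller-Hinton broth: two-fold dilutions of antibiotic crossed with dilutions of test compound above, at and below their MICs. Growth was read by INT colorimetric assay, with MIC as the lowest concentration showing no visible growth. FICs and FIC index were derived from these MICs. ΔBC/pABM and ΔBC/pXYM strains were grown with 100 μg/mL ampicillin and 1 mM IPTG.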
# [2] = tested on: Escherichia coli; assay: Potentiation of chloramphenicol-induced antibacterial activity Escherichia coli transformed with plasmid carrying MG1655 deltaBC/pABM assessed as chloramphenicol MIC by p-iodonitrotetrazolium chloride colorimetric assay; type: functional; in short: as §1
# [3] = tested on: Escherichia coli; assay: Potentiation of chloramphenicol-induced antibacterial activity Escherichia coli transformed with plasmid carrying MG1655 deltaBC/pXYM assessed as chloramphenicol MIC by p-iodonitrotetrazolium chloride colorimetric assay; type: functional; in short: as §1
# [4] = tested on: Escherichia coli; assay: Inhibition of AcrAB-TolC pump in Escherichia coli AG100 assessed as increase in intracellular H33342 fluorescence at >= 1 ug/ml after 60 mins by efflux inhibition assay; type: cell-based
# In short: (§2)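 AG100 (wild-type K-12) or AG100A (ΔacrAB) cells were grown in Luria broth at 37 °C and 200 rpm to OD600 1.0, PBS-washed and diluted to OD600 0.3. Cells took up 2.5 μM Hoechst 33342 with 22 mM glucose at 37 °C for about 30 min, then compound (0.06–64 μg/mL) or PAβN (15.6 μg/mL) was added. Fluorescence (Ex 350/Em 460 nm) was followed for 60 min and corrected for background. The last four time points were compared to dye-only control by ANOVA with Dunnett's test, run in duplicate.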
# [5] = tested on: Escherichia coli; assay: Potentiation of ciprofloxacin-induced antibacterial activity Escherichia coli transformed with plasmid carrying MG1655 deltaBC/pXYM assessed as ciprofloxacin MIC by p-iodonitrotetrazolium chloride colorimetric assay; type: functional; in short: as §1
# [6] = tested on: Escherichia coli; assay: Potentiation of kanamycin-induced antibacterial activity Escherichia coli transformed with plasmid carrying MG1655 deltaBC/pABM assessed as kanamycin MIC by p-iodonitrotetrazolium chloride colorimetric assay; type: functional; in short: as §1
# [7] = tested on: Escherichia coli; assay: Potentiation of kanamycin-induced antibacterial activity Escherichia coli transformed with plasmid carrying MG1655 deltaBC/pXYM assessed as kanamycin MIC by p-iodonitrotetrazolium chloride colorimetric assay; type: functional; in short: as §1
# [8] = tested on: Escherichia coli; assay: Potentiation of oxacillin-induced antibacterial activity Escherichia coli transformed with plasmid carrying MG1655 deltaBC/pABM assessed as oxacillin MIC by p-iodonitrotetrazolium chloride colorimetric assay; type: functional, organism-based; in short: as §1
# [9] = tested on: Escherichia coli; assay: Potentiation of piperacillin-induced antibacterial activity Escherichia coli transformed with plasmid carrying MG1655 deltaBC/pXYM assessed as piperacillin MIC by p-iodonitrotetrazolium chloride colorimetric assay; type: functional; in short: as §1
# [10] = tested on: Escherichia coli; assay: Potentiation of ciprofloxacin-induced antibacterial activity Escherichia coli AG102 overexpressing AcrAB-TolC by p-iodonitrotetrazolium chloride colorimetric assay; type: functional
# [11] = tested on: Escherichia coli; assay: Potentiation of erythromycin-induced antibacterial activity Escherichia coli AG102 overexpressing AcrAB-TolC by p-iodonitrotetrazolium chloride colorimetric assay; type: functional
# [12] = tested on: Escherichia coli; assay: Potentiation of erythromycin-induced antibacterial activity Escherichia coli transformed with plasmid carrying MG1655 deltaBC/pABM by p-iodonitrotetrazolium chloride colorimetric assay; type: functional
# [13] = tested on: Escherichia coli; assay: Potentiation of erythromycin-induced antibacterial activity Escherichia coli transformed with plasmid carrying MG1655 deltaBC/pXYM by p-iodonitrotetrazolium chloride colorimetric assay; type: functional
# [14] = tested on: Escherichia coli; assay: Potentiation of kanamycin-induced antibacterial activity Escherichia coli AG102 overexpressing AcrAB-TolC by p-iodonitrotetrazolium chloride colorimetric assay; type: functional
# [15] = tested on: Escherichia coli; assay: Potentiation of kanamycin-induced antibacterial activity Escherichia coli transformed with plasmid carrying MG1655 deltaBC/pXYM by p-iodonitrotetrazolium chloride colorimetric assay; type: functional
# [16] = tested on: Escherichia coli; assay: Potentiation of piperacillin-induced antibacterial activity Escherichia coli AG102 overexpressing AcrAB-TolC by p-iodonitrotetrazolium chloride colorimetric assay; type: functional
# [17] = tested on: Escherichia coli; assay: Potentiation of piperacillin-induced antibacterial activity Escherichia coli transformed with plasmid carrying MG1655 deltaBC/pXYM by p-iodonitrotetrazolium chloride colorimetric assay; type: functional
# [18] = tested on: Escherichia coli; assay: Potentiation of tetracycline-induced antibacterial activity Escherichia coli transformed with plasmid carrying MG1655 deltaBC/pABM by p-iodonitrotetrazolium chloride colorimetric assay; type: functional
# [19] = tested on: Escherichia coli K-12; assay: Inhibition of AcrAB-TolC pump in Escherichia coli K-12 AG100 assessed as […] at 0.06 ug/ml after 60 mins by accumulation assay
# In short: (§3)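 AG100 (wild-type K-12) or AG100A (ΔacrAB) grown in Luria broth at 37 °C and 200 rpm to OD600 1.0, PBS-washed, diluted to OD600 0.3. Cells given 2.5 μM H33342 with 22 mM glucose at 37 °C for ~30 min until stable, then compound (0.06–64 μg/mL) added. Fluorescence (Ex 350/Em 460) read for 60 min, background subtracted. Final 4 time points averaged; one-way ANOVA/Dunnett vs Hoechst-only; n = 8.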
# [20] = tested on: Escherichia coli; assay: Effect on intracellular H33342 accumulation in Escherichia coli AG100A delta acrAB mutant at 64 ug/ml after 60 mins by accumulation assay; type: functional
# In short: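 Cells grown in Luria broth at 37 °C, 200 rpm to OD600 1.0, then washed twice in PBS and diluted in glucose-free PBS to OD600 0.3. H33342 was used at 2.5 μM with 22 mM glucose at 37 °C and allowed to accumulate for ~30 min. Compound was then added and fluorescence (Ex 350/Em 460 nm) followed for 60 min. Values are the mean RFU of the final 4 min, after media-plus-compound background was subtracted. Run in duplicate, n = 8.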
# [21] = tested on: Escherichia coli; assay: Effect on intracellular H33342 accumulation in Escherichia coli AG100A delta acrAB mutant at 4 ug/ml after 60 mins by accumulation assay; type: functional; in short: as §3
# [22] = tested on: Escherichia coli K-12; assay: Inhibition of AcrAB-TolC pump in Escherichia coli K-12 AG100 assessed as increase in intracellular H33342 fluorescence at 64 ug/ml after 60 mins by efflux inhibition assay; type: cell-based; in short: as §2
# [23] = tested on: Escherichia coli K-12; assay: Inhibition of AcrAB-TolC pump in Escherichia coli K-12 AG100 assessed as increase in intracellular H33342 fluorescence at 4 ug/ml after 60 mins by efflux inhibition assay; type: cell-based
# In short: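 Washed AG100 cells loaded for 60 min with 2.5 μM H33342 plus compound (no glucose, 25 °C). They were then pelleted, resuspended in ice-cold PBS and re-exposed to the same compound concentrations with or without glucose at 37 °C. Fluorescence (Ex 350/Em 460) followed for 30 min, no-glucose values subtracted, data normalized to loaded cells.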
# [24] = tested on: Escherichia coli K-12; assay: Inhibition of AcrAB-TolC pump in Escherichia coli K-12 AG100 assessed as increase in intracellular H33342 fluorescence at 1 ug/ml after 60 mins by efflux inhibition assay; type: cell-based; in short: as §2
# [25] = tested on: Escherichia coli K-12; assay: Inhibition of AcrAB-TolC pump in Escherichia coli K-12 AG100 assessed as increase in H33342 accumulation at 64 ug/ml after 60 mins by accumulation assay
compound,measurement,setting,value
O=C1NC(=O)C(Br)=C1Br,MIC,[1],64 µg/mL
same,MIC,[2],128 µg/mL
same,MIC,[3],64 µg/mL
same,inhibition,[4],Active
same,MIC,[5],32 µg/mL
same,MIC,[6],128 µg/mL
same,MIC,[7],32 µg/mL
same,MIC,[8],inactive
same,MIC,[9],256 µg/mL
same,fractional inhibitory concentration index (FICI),[10],0.5
same,fractional inhibitory concentration index (FICI),[11],0.38
same,fractional inhibitory concentration index (FICI),[12],0.19
same,fractional inhibitory concentration index (FICI),[13],0.31
same,fractional inhibitory concentration index (FICI),[14],0.27
same,fractional inhibitory concentration index (FICI),[15],0.75
same,fractional inhibitory concentration index (FICI),[16],0.75
same,fractional inhibitory concentration index (FICI),[17],0.52
same,fractional inhibitory concentration index (FICI),[18],1
same,RFU,[19],758
same,RFU,[20],1090
same,RFU,[21],1200
same,RFU,[22],-68
same,RFU,[23],-101
same,RFU,[24],-247
same,RFU,[25],1200
